Consider one compound from ChEMBL document CHEMBL1124286, “(R)-(-)-10-methyl-11-hydroxyaporphine: a highly selective serotonergic agonist” (1988).

The species named for test [1] is Rattus norvegicus. In words: Influence on 5-hydroxyindoleacetic acid (5-HIAA) concentration in olfactory tubercle region of brain. The test is classed as functional, organism-based. A digest of the protocol: (§1)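 Male Sprague-Dawley rats (150-250 g) given 4 mg/kg sc; killed 30 min later. Brain regions dissected, weighed, homogenized in 0.01 N HClO4, kept on ice 15 min, centrifuged 13000g 2 min. Supernatant analysed by HPLC with electrochemical detection: C-18 reverse-phase column, 0.1 M sodium phosphate mobile phase with EDTA, octanesulfonic acid, 10% MeOH, pH 3.8; glassy carbon electrode at +0.65. Compared with untreated controls by ANOVA and multiple regression.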

For test [2], the species on record is Rattus norvegicus. As to the kind of experiment: Influence on 5-hydroxy tryptamine (5-HT) concentration in olfactory tubercle region of brain. The test is classed as functional, organism-based. A digest of the protocol:
as §1

Test [3] can be described thus: Ratio of 5-HT concentration to 5-HIAA concentration in parietal cortex region of brain. The test is classed as functional. A digest of the protocol: as §1
The species entered for test [4] is Rattus norvegicus. In words: Influence on 5-hydroxy tryptamine (5-HT) concentration in frontal cortex region of brain. The format is functional, organism-based. A digest of the protocol:
as §1

Test [5] is filed under the species Rattus norvegicus. As to the kind of experiment: Influence on 5-hydroxyindoleacetic acid (5-HIAA) concentration in parietal cortex region of brain. The format is functional, organism-based. A digest of the protocol:
as §1

Test [6] can be described thus: Ratio of 5-HT concentration to 5-HIAA concentration in amygdala region of brain. The format is functional. A digest of the protocol:
as §1

The nature of test [7]: Ratio of 5-HT concentration to 5-HIAA concentration in hippocampus region of brain. The format is functional. A digest of the protocol: as §1
The species named for test [8] is Rattus norvegicus. In words: Influence on 5-hydroxyindoleacetic acid (5-HIAA) concentration in frontal cortex region of brain. The format is functional, organism-based. A digest of the protocol:
as §1

For test [9], the species on record is Rattus norvegicus. In words: Influence on 5-hydroxyindoleacetic acid (5-HIAA) concentration in septum region of brain. The test is classed as functional, organism-based. A digest of the protocol: as §1
Test [10] is filed under the species Rattus norvegicus. As to the kind of experiment: Influence on 5-hydroxyindoleacetic acid (5-HIAA) concentration in caudate region of brain. The test is classed as functional, organism-based. A digest of the protocol:
as §1

Test [11] is filed under the species Rattus norvegicus. As to the kind of experiment: Influence on 5-hydroxyindoleacetic acid (5-HIAA)concentration in amygdala region of brain. The format is functional, organism-based. A digest of the protocol:
as §1

For test [12], the species on record is Rattus norvegicus. In words: Influence on 5-hydroxy tryptamine (5-HT) concentration in septum region of brain. The format is functional, organism-based. A digest of the protocol: as §1
The nature of test [13]: Ratio of 5-HT concentration to 5-HIAA concentration in septum region of brain. The test is classed as functional. A digest of the protocol: as §1
The species entered for test [14] is Rattus norvegicus. As to the kind of experiment: Influence on 5-hydroxy tryptamine (5-HT) concentration in caudate region of brain. The test is classed as functional, organism-based. A digest of the protocol:
as §1

The species named for test [15] is Rattus norvegicus. As to the kind of experiment: Influence on 5-hydroxy tryptamine (5-HT) concentration in parietal cortex region of brain. The format is functional, organism-based. A digest of the protocol: as §1
Test [16] can be described thus: Ratio of 5-HT concentration to 5-HIAA concentration in caudate region of brain. The format is functional. A digest of the protocol: as §1
For test [17], the species on record is Rattus norvegicus. In words: Influence on 5-hydroxy tryptamine (5-HT) concentration in amygdala region of brain. The format is functional, organism-based. A digest of the protocol: as §1
The species entered for test [18] is Rattus norvegicus. As to the kind of experiment: Influence on 5-hydroxy tryptamine (5-HT) concentration in hippocampus region of brain. The test is classed as functional, organism-based. A digest of the protocol: as §1
The species entered for test [19] is Rattus norvegicus. In words: Influence on 5-hydroxyindoleacetic acid (5-HIAA) concentration in hypothalamus region of brain. The format is functional, organism-based. A digest of the protocol:
as §1

Test [20] is described as follows: Ratio of 5-HT concentration to 5-HIAA concentration in olfactory tubercle region of brain. The test is classed as functional. A digest of the protocol:
as §1

The species entered for test [21] is Rattus norvegicus. As to the kind of experiment: Influence on 5-hydroxyindoleacetic acid (5-HIAA) concentration in hippocampus region of brain. The test is classed as functional, organism-based. A digest of the protocol:
as §1

Test [22] is described as follows: Ratio of 5-HT concentration to 5-HIAA concentration in frontal cortex region of brain. The test is classed as functional. A digest of the protocol: as §1
For test [23], the species on record is Rattus norvegicus. As to the kind of experiment: Influence on 5-hydroxy tryptamine (5-HT) concentration in hypothalamus region of brain. The format is functional, organism-based. A digest of the protocol:
as §1

Test [24] is described as follows: Ratio of 5-HT concentration to 5-HIAA concentration in hypothalamus region of brain. The test is classed as functional. A digest of the protocol: as §1

With `CCCN(CCC)C1CCc2cccc(O)c2C1` (centres undefined) [8-OH-DPAT], the Concentration in the test filed under Rattus norvegicus [1] amounted to 1.4 nM/g; in the test listed under Rattus norvegicus [2], 8.3 nM/g; in the test filed under Rattus norvegicus [4], 4.2 nM/g; in the test filed under Rattus norvegicus [5], 0.8 nM/g; in the test listed under Rattus norvegicus [8], 0.8 nM/g; in the test listed under Rattus norvegicus [9] it was 1.5 nM/g. For the same compound, the Concentration in the test filed under Rattus norvegicus [10] was 2.6 nM/g; in the test filed under Rattus norvegicus [11], 1 nM/g; in the test listed under Rattus norvegicus [12], 4.5 nM/g; in the test listed under Rattus norvegicus [14], 3.6 nM/g; in the test filed under Rattus norvegicus [15], 3.1 nM/g; in the test listed under Rattus norvegicus [17], 4.9 nM/g. The Concentration amounted to 4.2 nM/g in the test listed under Rattus norvegicus [18], 1.9 nM/g in the test listed under Rattus norvegicus [19], 1.7 nM/g in the test filed under Rattus norvegicus [21] and 7.1 nM/g in the test filed under Rattus norvegicus [23]. In addition, the Ratio in test [3] is 4.1; in [6], 5.8; in test [7], 2.5; in [13] it was 3; in test [16], 1.5; in test [20] it was 5.9. In addition, the Ratio in test [22] came out at 5.8; in test [24] it was 3.9.
